The source of these data is ChEMBL document CHEMBL1806425, “Design and synthesis of 4-amino-2-phenylquinazolines as novel topoisomerase I inhibitors with molecular modeling” (Bioorg Med Chem, 2011).

Assay [1] deals with A549. Briefly: Cytotoxicity against human A549 cells by sulforhodamine B assay. The class given is functional, cell-based.
Assay [2] has as its system HCT-15. Nature of the assay: Cytotoxicity against human HCT15 cells by sulforhodamine B assay. The class given is functional, cell-based.
Assay [3] concerns SK-OV-3. Nature of the assay: Cytotoxicity against human SKOV3 cells by sulforhodamine B assay. The class given is functional, cell-based.
Assay [4] has as its system SK-MEL-2. Briefly: Cytotoxicity against human SK-MEL-2 cells by sulforhodamine B assay. The class given is functional, cell-based.
The species entered for assay [5] is Bos taurus. Nature of the assay: Inhibition of calf thymus DNA topoisomerase I assessed as relaxation of supercoiled DNA pBR322 at 100 ug/ml after 30 mins by agarose gel electrophoresis relative to camptothecin. Summed up: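 Relaxation of 200 ng pBR322 supercoiled plasmid by 2 units calf thymus topo I, incubated with or without compound (20 mM DMSO stocks) for 30 min at 37 °C. Buffer: 35 mM Tris–HCl pH 8.0, 72 mM KCl, 5 mM MgCl2, 5 mM DTT, 2 mM spermidine, 0.01% BSA. The reaction was stopped with SDS/glycerol dye, then run on 1% agarose in TAE at 15 V for 6 h and stained.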

The species named for assay [6] is Bos taurus. Nature of the assay: Inhibition of calf thymus DNA topoisomerase I assessed as relaxation of supercoiled DNA pBR322 at 10 to 100 ug/ml after 30 mins by agarose gel electrophoresis. Summed up:
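Relaxation of supercoiled pBR322 plasmid DNA (200 ng) by 2 units calf thymus topo I, incubated with or without compound at 37 °C for 30 min. Buffer: 35 mM Tris–HCl pH 8.0, 72 mM KCl, 5 mM MgCl2, 5 mM DTT, 2 mM spermidine, 0.01% BSA. Stopped with SDS/dye/glycerol solution. Run on 1% agarose gel in TAE at 15 V for 6 h, then stained. Compound stocks were 20 mM in DMSO.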

In brackets after ≈: the same amount, converted by molar mass. Activity calls are given as the source filed them. The rule behind the calls is not given here.

As usually defined, the IC50 is the concentration that inhibits the measured activity by half. A low value points to greater potency in that assay. On to `CC(C)Nc1nc(-c2ccccc2)nc2ccccc12`, for which the IC50 was determined as 7.53 µg/mL (≈ 28.6 µM) in assay [1], 4.11 µg/mL (≈ 15.6 µM) in assay [2], 16.9 µg/mL (≈ 64.2 µM) in assay [3] and 16.5 µg/mL (≈ 62.5 µM) in assay [4]. Besides, the inhibition entry in assay [5] was “Active”.
For `COc1cccc2c1C(=O)c1c(O)c3c(c(O)c1C2=O)C[C@@](O)(C(=O)CO)C[C@@H]3O[C@H]1C[C@H](N)[C@H](O)[C@H](C)O1` [DOXORUBICIN], the values for the IC50 in assay [2], in assay [3] and in assay [4] were 0.05 µg/mL (≈ 0.092 µM), 0.08 µg/mL (≈ 0.147 µM) and 0.09 µg/mL (≈ 0.166 µM), respectively.
For `CCOC(=O)CCNc1nc(-c2ccccc2)nc2ccccc12.Cl`, the IC50 in assay [1], in assay [2], in assay [3] and in assay [4] was more than 100 µg/mL in each case. In assay [5], the inhibition result was “inactive”.
Regarding `CN(C)CCN(C)c1nc(-c2ccccc2)nc2ccccc12`, the IC50 was found to be 28.1 µg/mL (≈ 91.8 µM) in assay [1], 26.5 µg/mL (≈ 86.4 µM) in assay [2], 25.5 µg/mL (≈ 83.3 µM) in assay [3] and 28.9 µg/mL (≈ 94.4 µM) in assay [4]. In assay [5], the inhibition entry was “Active”.
For `COC(=O)CNc1nc(-c2ccccc2)nc2ccccc12`, in that order: 36.3 µg/mL (≈ 124 µM), 37.5 µg/mL (≈ 128 µM), 35.5 µg/mL (≈ 121 µM), 37.6 µg/mL (≈ 128 µM) and “Active”.
Taken in the same sequence, the figures for `CN1CCN(c2nc(-c3ccccc3)nc3ccccc23)CC1` were 26.9 µg/mL (≈ 88.3 µM), 22.4 µg/mL (≈ 73.5 µM), 26.8 µg/mL (≈ 88.2 µM), 37 µg/mL (≈ 122 µM) and “Active”.
Taken in the same sequence, the figures for `CN1CCCN(c2nc(-c3ccccc3)nc3ccccc23)CC1` were 24.1 µg/mL (≈ 75.7 µM), 20.1 µg/mL (≈ 63.1 µM), 26.1 µg/mL (≈ 82 µM), 36.5 µg/mL (≈ 115 µM) and “Active”.
As for `c1ccc(CNc2nc(-c3ccccc3)nc3ccccc23)cc1`, the IC50 in assay [1] is 15.1 µg/mL (≈ 48.6 µM); in assay [2], 13.9 µg/mL (≈ 44.7 µM); in assay [3], 31.7 µg/mL (≈ 102 µM); in assay [4] it was 31.2 µg/mL (≈ 100 µM).
For `Cl.c1ccc(CNc2nc(-c3ccccc3)nc3ccccc23)cc1`, in that order: 9.79 µg/mL, 6.13 µg/mL, 9.5 µg/mL and 15.8 µg/mL.
Regarding `c1ccc(-c2nc(N3CCOCC3)c3ccccc3n2)cc1`, the IC50 is 52.8 µg/mL (≈ 181 µM) in assay [1], 51.8 µg/mL (≈ 178 µM) in assay [2], 57 µg/mL (≈ 196 µM) in assay [3] and 65.2 µg/mL (≈ 224 µM) in assay [4]. Further, in assay [5], the inhibition entry was “Active”.
Consider `CC[C@@]1(O)C(=O)OCc2c1cc1n(c2=O)Cc2cc3ccccc3nc2-1` [CAMPTOTHECIN], for which the IC50 in assay [1] came out at 0.072 µg/mL (≈ 0.207 µM); in assay [2], 0.096 µg/mL (≈ 0.276 µM); in assay [3] it was 1.54 µg/mL (≈ 4.42 µM); in assay [4], 6.88 µg/mL (≈ 19.7 µM). In assay [6], the inhibition entry is “Active”.
For `c1ccc(-c2nc(NC3CCCCC3)c3ccccc3n2)cc1`, the IC50 in assay [1] came out at 7.23 µg/mL (≈ 23.8 µM); in assay [2], 2.76 µg/mL (≈ 9.1 µM); in assay [3], 9.82 µg/mL (≈ 32.4 µM); in assay [4], 9.63 µg/mL (≈ 31.7 µM). Moreover, the inhibition result in assay [5] is “Active”.
Taken in the same sequence, the figures for `COCCNc1nc(-c2ccccc2)nc2ccccc12` were 27.4 µg/mL (≈ 98.3 µM), 26.8 µg/mL (≈ 96.1 µM), 22.9 µg/mL (≈ 82 µM), 27.6 µg/mL (≈ 98.9 µM) and “Active”.
In the case of `CNc1nc(-c2ccccc2)nc2ccccc12`, the IC50 in assay [1] stood at 29.3 µg/mL (≈ 125 µM); in assay [2], 21.2 µg/mL (≈ 90 µM); in assay [3] it was 33.6 µg/mL (≈ 143 µM); in assay [4], 24.4 µg/mL (≈ 104 µM). Also, the inhibition entry in assay [5] is “inactive”.
